Laboratory results: ChEMBL document CHEMBL1800039, “Structure-based design of short peptide ligands binding onto the E. coli processivity ring” (J Med Chem, 2011)
Where a SMILES comes first, the peptide text is derived from it. [ ]: non-standard residue; d: D form. Phe(3,4-Cl2) = N[C@@H](Cc1ccc(Cl)c(Cl)c1)C(=O)O; Phe(4-Br) = N[C@@H](Cc1ccc(Br)cc1)C(=O)O; Phe(4-Cl) = N[C@@H](Cc1ccc(Cl)cc1)C(=O)O; Phe(4-Me) = Cc1ccc(C[C@H](N)C(=O)O)cc1; hCha = N[C@@H](CCC1CCCCC1)C(=O)O; tBuAla = CC(C)(C)C[C@H](N)C(=O)O; Cha = N[C@@H](CC1CCCCC1)C(=O)O

Key:
[1] = Binding affinity to Escherichia coli DNA polymerase 3 subunit beta expressed in Escherichia coli BL21 by ITC assay
Method in brief: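 ITC at 25 C: peptide (400 μM) was injected in 2 μL steps into His-tagged β clamp (20 or 30 μM) in 10 mM Hepes pH 7.4, 0.15 M NaCl, 3 mM EDTA, 0.005% P20. Heats were corrected using peptide-into-buffer controls.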

[2] = Binding affinity to Escherichia coli DNA polymerase 3 subunit beta expressed in Escherichia coli BL21 by SPR analysis
Method in brief: (§1)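 N-His-tagged E. coli β clamp (dnaN in pET15b, BL21, IPTG-induced at 28 C; Ni-NTA then MonoQ) was analysed by SPR on a chip carrying immobilized P1 peptide. For direct binding, β at 0.125–2 μM was injected at 50 μL/min, and background-subtracted data were fit to a 1:1 Langmuir model. For competition, β (0.25 μM) was premixed with peptide (1.5 nM–100 μM) and injected. IC50 came from % binding inhibition; Ki = (1 + KA[β])/IC50 and ΔG = RT ln Ki.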

[3] = Inhibition of Escherichia coli DNA polymerase 3 subunit beta-dependent elongation activity expressed in Escherichia coli BL21 after 2 hrs by competitive biochemical assay
Method in brief: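 Assay run in 40 mM HEPES pH 7.5 with 80 mM K-glutamate, BSA, 16% glycerol, NP40 and 8 mM DTT. Primed 30/90-mer duplex (1 nM) was loaded at 37 C with SSB (90 nM), ATP (200 μM) and MgCl2 (7.5 mM), then γ complex (1 nM) and β dimer (5 nM). Mixtures took peptide or DMSO for 5 min at RT plus 2 h at 4 C.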

[4] = Binding affinity to Escherichia coli DNA polymerase 3 subunit beta expressed in Escherichia coli BL21 assessed as dissociation constant by SPR analysis; method in brief: as §1
Escherichia coli [5] = assay: Ratio of ull length DNA polymerase 4 Kd to compound Kd for Escherichia coli DNA polymerase 3 subunit beta by ITC assay
Escherichia coli [6] = assay: Ratio of ull length DNA polymerase 4 IC50 to compound IC50 for Escherichia coli DNA polymerase 3 subunit beta by SPR analysis
[7] = Inhibition of Escherichia coli DNA polymerase 3

Row | Molecule | Kd [1] | IC50 [2] | Ka (inhibitor association constant, 1/M; higher = tighter) [2] | IC50 [3] | Kd [4] | Ratio (Escherichia coli [5]) | Ratio IC50 (Escherichia coli [6]) | Ki [7]
1 | CC(=O)N[C@@H](CCC(N)=O)C(=O)N[C@@H](CC1CCCCC1)C(=O)N[C@@H](CC(=O)O)C(=O)N[C@@H](CC(C)C)C(=O)N[C@@H](Cc1ccc(Cl)cc1)C(=O)O (Ac-Q[Cha]DL[Phe(4-Cl)]-OH) | 89 nM | 160 nM | 13.7 ×10⁶ /M | 300 nM | – | – | – | –
2 | H-RQLVLL-OH | – | 21500 nM | 0.0063 ×10⁶ /M | – | – | – | – | –
3 | H-RQLVLGL-OH | 1580 nM | 8850 nM | 0.15 ×10⁶ /M | – | 285 nM | – | – | –
4 | CC(=O)N[C@@H](CCC(N)=O)C(=O)N[C@@H](CC1CCCCC1)C(=O)N[C@@H](CC(=O)O)C(=O)N[C@@H](CC(C)C)C(=O)N[C@@H](Cc1ccc(Cl)c(Cl)c1)C(=O)O (Ac-Q[Cha]DL[Phe(3,4-Cl2)]-OH) | 55 nM | – | – | 125 nM | – | 4 | 4 | –
5 | CC(=O)N[C@@H](CCC(N)=O)C(=O)N[C@@H](CC1CCCCC1)C(=O)N[C@@H](CC(=O)O)C(=O)N[C@@H](CC(C)C)C(=O)N[C@@H](Cc1ccccc1)C(=O)O (Ac-Q[Cha]DLF-OH) | 222 nM | 170 nM | 8.01 ×10⁶ /M | 2800 nM | – | – | – | –
6 | CCOc1cc(/C=C2\SC(=S)N(CC(=O)O)C2=O)c(Br)c(Br)c1O | – | – | – | – | – | – | – | 10000 nM
7 | CC(=O)N[C@@H](CCC(N)=O)C(=O)N[C@@H](CC(C)(C)C)C(=O)N[C@@H](CC(=O)O)C(=O)N[C@@H](CC(C)C)C(=O)N[C@@H](Cc1ccccc1)C(=O)O (Ac-Q[tBuAla]DLF-OH) | – | 990 nM | 1.36 ×10⁶ /M | – | – | – | – | –
8 | CC(=O)N[C@@H](CCC(N)=O)C(=O)N[C@@H](CCC1CCCCC1)C(=O)N[C@@H](CC(=O)O)C(=O)N[C@@H](CC(C)C)C(=O)N[C@@H](Cc1ccccc1)C(=O)O (Ac-Q[hCha]DLF-OH) | – | 82800 nM | 0.0164 ×10⁶ /M | – | – | – | – | –
9 | CC(=O)N[C@@H](CCC(N)=O)C(=O)N[C@@H](CC1CCCCC1)C(=O)N[C@@H](CC(=O)O)C(=O)N[C@@H](CC(C)C)C(=O)N[C@@H](Cc1ccc(Br)cc1)C(=O)O (Ac-Q[Cha]DL[Phe(4-Br)]-OH) | 136 nM | 96 nM | 13.49 ×10⁶ /M | 250 nM | – | – | – | –
10 | H-RQLVLF-OH | 2320 nM | 8620 nM | 0.15 ×10⁶ /M | 7000 nM | – | – | – | –
11 | CC(=O)N[C@@H](CCC(N)=O)C(=O)N[C@@H](CC(C)C)C(=O)N[C@@H](CC(=O)O)C(=O)N[C@@H](CC(C)C)C(=O)N[C@@H](Cc1ccccc1)C(=O)O | 613 nM | 1120 nM | 1.2 ×10⁶ /M | 4500 nM | – | – | – | –
12 | CC(=O)N[C@@H](CCC(N)=O)C(=O)N[C@@H](CC1CCCCC1)C(=O)N[C@@H](CC(=O)O)C(=O)N[C@@H](CC(C)C)C(=O)N[C@@H](Cc1ccc(C)cc1)C(=O)O (Ac-Q[Cha]DL[Phe(4-Me)]-OH) | 362 nM | 260 nM | 8.43 ×10⁶ /M | 2000 nM | – | – | – | –
13 | CC(C)C[C@H](NC(=O)[C@H](CC(=O)O)NC(=O)[C@H](CC(C)C)NC(=O)[C@@H](N)CCC(N)=O)C(=O)N[C@@H](Cc1ccccc1)C(=O)O | – | 12400 nM | 0.11 ×10⁶ /M | – | – | – | – | –
14 | H-RQLVFL-OH | – | 256000 nM | – | – | – | – | – | –
15 | CC(=O)N[C@@H](CCC(N)=O)C(=O)N[C@@H](CCC(C)C)C(=O)N[C@@H](CC(=O)O)C(=O)N[C@@H](CC(C)C)C(=O)N[C@@H](Cc1ccccc1)C(=O)O | – | 740 nM | 1.84 ×10⁶ /M | – | – | – | – | –
